Experimental data taken from ChEMBL document CHEMBL4229337, “Design, synthesis and biological evaluation of 1-hydroxy-2-phenyl-4-pyridyl-1H-imidazole derivatives as xanthine oxidase inhibitors” (Eur J Med Chem, 2018).

Assays:
[1] = biological target: T1, Xanthine dehydrogenase/oxidase (Bos taurus, UniProt P80457); experiment: Inhibition of bovine xanthine oxidase assessed as reduction in uric acid formation using xanthine as substrate preincubated for 15 mins followed by substrate addition by spectrophotometric analysis
T1 sequence (P80457 whole entry): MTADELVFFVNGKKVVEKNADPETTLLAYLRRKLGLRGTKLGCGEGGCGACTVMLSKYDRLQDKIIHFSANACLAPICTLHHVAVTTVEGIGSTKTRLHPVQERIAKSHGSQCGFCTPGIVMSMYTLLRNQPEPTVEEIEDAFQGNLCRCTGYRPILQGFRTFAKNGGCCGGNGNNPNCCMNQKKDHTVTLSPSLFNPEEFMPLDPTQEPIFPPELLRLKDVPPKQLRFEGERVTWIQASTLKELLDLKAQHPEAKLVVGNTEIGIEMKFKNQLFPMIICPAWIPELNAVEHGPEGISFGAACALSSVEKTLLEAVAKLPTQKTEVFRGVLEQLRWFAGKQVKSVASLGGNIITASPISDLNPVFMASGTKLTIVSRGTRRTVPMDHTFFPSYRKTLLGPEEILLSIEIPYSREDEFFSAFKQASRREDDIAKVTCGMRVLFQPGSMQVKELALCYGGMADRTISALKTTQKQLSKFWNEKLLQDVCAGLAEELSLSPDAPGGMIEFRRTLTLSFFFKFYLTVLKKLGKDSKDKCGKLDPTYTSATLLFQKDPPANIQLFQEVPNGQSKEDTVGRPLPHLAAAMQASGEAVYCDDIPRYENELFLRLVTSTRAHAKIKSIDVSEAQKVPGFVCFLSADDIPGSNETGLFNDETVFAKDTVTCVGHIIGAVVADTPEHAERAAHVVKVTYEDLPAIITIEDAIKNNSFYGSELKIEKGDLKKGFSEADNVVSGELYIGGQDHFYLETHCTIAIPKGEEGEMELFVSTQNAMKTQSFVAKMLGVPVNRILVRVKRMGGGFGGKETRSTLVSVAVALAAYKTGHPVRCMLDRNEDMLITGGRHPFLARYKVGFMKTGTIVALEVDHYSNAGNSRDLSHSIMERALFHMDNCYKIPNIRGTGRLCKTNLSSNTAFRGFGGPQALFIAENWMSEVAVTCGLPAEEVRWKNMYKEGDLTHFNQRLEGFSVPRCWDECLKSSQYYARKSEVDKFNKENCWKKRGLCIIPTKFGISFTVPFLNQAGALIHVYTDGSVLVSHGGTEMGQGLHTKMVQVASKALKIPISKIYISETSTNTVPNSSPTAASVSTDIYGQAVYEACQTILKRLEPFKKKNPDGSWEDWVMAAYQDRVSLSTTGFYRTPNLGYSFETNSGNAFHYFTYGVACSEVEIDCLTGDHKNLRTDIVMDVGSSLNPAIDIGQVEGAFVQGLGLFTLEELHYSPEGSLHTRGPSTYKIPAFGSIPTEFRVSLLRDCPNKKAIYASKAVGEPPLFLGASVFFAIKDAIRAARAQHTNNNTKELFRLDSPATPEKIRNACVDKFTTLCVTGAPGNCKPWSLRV
Procedure, shortened: (§1)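 XO (15 U/L) in 0.1 M sodium pyrophosphate buffer pH 8.3 with 0.3 mM Na₂EDTA, preincubated 15 min with test compound; reaction started by adding 64 μM xanthine. Inhibition read as lowered uric acid concentration, in triplicate. Single-point screen at 10 µg/mL; compounds above 50% inhibition were then run over a wide concentration range to derive IC₅₀.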

[2] = biological target: T1, Xanthine dehydrogenase/oxidase; experiment: Inhibition of bovine xanthine oxidase assessed as reduction in uric acid formation at 10 ug/ml using xanthine as substrate preincubated for 15 mins followed by substrate addition by spectrophotometric analysis; settings: cattle; procedure, shortened: as §1
[3] = biological target: T1, Xanthine dehydrogenase/oxidase; experiment: Mixed-type inhibition of bovine xanthine oxidase assessed as reduction in uric acid formation using xanthine as substrate preincubated for 15 mins followed by substrate addition by spectrophotometry based Lineweaver-Burk plot analysis; settings: cattle

| Structure (SMILES) | pIC50 [1] | further results |
| --- | --- | --- |
| CC(C)CCOc1ccc(-c2nc(-c3cccnc3)cn2O)cc1C#N | 5.17 | IC50 [1]: 6.73 µM |
| C=CCOc1ccc(-c2nc(-c3cccnc3)cn2O)cc1C#N | 5.02 | IC50 [1]: 9.62 µM |
| CC(C)COc1ccc(-c2nc(-c3ccncc3)cn2O)cc1C#N |  | inhibition (INH) [2]: < 50% |
| N#Cc1cc(-n2cc(-c3ccncc3)nn2)ccc1OCc1ccccc1 | 4.35 |  |
| Cc1cc(-c2n[nH]c(-c3ccc(OCC(C)C)c(C#N)c3)n2)ccn1 | 7.77 |  |
| N#Cc1cccc(-c2nc(-c3ccncc3)cn2O)c1 |  | inhibition (INH) [2]: < 50% |
| CCC(C)Oc1ccc(-n2cc(-c3ccncc3)nn2)cc1C#N (configuration not stated) | 4.74 |  |
| COCCOCOc1ccc(-c2nc(-c3ccnc(C)c3)n[nH]2)cc1C#N | 7.62 |  |
| CC(C)COc1ccc(-c2nc(-c3cccnc3)cn2O)cc1C#N | 4.99 | IC50 [1]: 10.3 µM |
| CCCCOc1ccc(-n2cc(-c3ccncc3)nn2)cc1C#N | 4.68 |  |
| CCOC(=O)c1cc(-c2nnc(-c3ccnc(C)c3)[nH]2)ccc1OCC(C)C | 7.7 |  |
| CCC(C)Oc1ccc(-c2nc(-c3cccnc3)cn2O)cc1C#N (configuration not stated) |  | inhibition (INH) [2]: < 50% |
| CC(C)CCOc1ccc(-n2cc(-c3ccncc3)nn2)cc1C#N | 5.09 |  |
| CCCCCOc1ccc(-n2cc(-c3ccncc3)nn2)cc1C#N | 4.79 |  |
| Cc1cc(-c2nnc(-c3ccc(OCC(=O)O)c(C#N)c3)[nH]2)ccn1 | 6.96 |  |
| CC(C)Oc1ccc(-c2nc(-c3cccnc3)cn2O)cc1C#N |  | inhibition (INH) [2]: < 50% |
| COc1ccc(-c2nc(-c3cccnc3)cn2O)cc1C#N |  | inhibition (INH) [2]: < 50% |
| Cc1cc(-c2n[nH]c(-c3ccc(O)c(C#N)c3)n2)ccn1 | 7.37 |  |
| COc1ccc(-c2nc(-c3ccncc3)cn2O)cc1C#N | 4.81 | IC50 [1]: 15.4 µM |

| Structure (SMILES) | pIC50 [1] | further results |
| --- | --- | --- |
| CC(C)Oc1ccc(-n2cc(-c3ccncc3)nn2)cc1C#N | 4.6 |  |
| Cc1cc(-c2n[nH]c(-c3ccc(OCC4COC(C)(C)O4)c(C#N)c3)n2)ccn1 (configuration not stated) | 7.22 |  |
| COCOc1ccc(-c2nc(-c3ccnc(C)c3)n[nH]2)cc1C#N | 7.62 |  |
| CCCCOCCOCCOc1ccc(-c2nnc(-c3ccnc(C)c3)[nH]2)cc1C#N | 7.59 |  |
| CC(C)Oc1ccc(-c2nc(-c3ccncc3)cn2O)cc1C#N | 5.32 | IC50 [1]: 4.75 µM |
| Cc1cc(-c2nnc(-c3ccc(OCCOCCOCCCl)c(C#N)c3)[nH]2)ccn1 | 7.68 |  |
| COc1ccc(COc2ccc(-n3cc(-c4ccncc4)nn3)cc2C#N)cc1 | 4.63 |  |
| CC(C)CCOc1ccc(-c2nc(-c3ccncc3)cn2O)cc1C#N | 6.19 | inhibition (INH) [3]: Active; IC50 [1]: 0.64 µM; inhibition (INH) ([1]; cattle): Dose-dependent effect |
| C=CCOc1ccc(-c2nc(-c3ccncc3)cn2O)cc1C#N |  | inhibition (INH) [2]: < 50% |
| N#Cc1cccc(-c2nc(-c3cccnc3)cn2O)c1 |  | inhibition (INH) [2]: < 50% |
| CCC(C)Oc1ccc(-c2nc(-c3ccncc3)cn2O)cc1C#N (configuration not stated) | 5.36 | IC50 [1]: 4.35 µM |
| N#Cc1cc(-c2n[nH]c(-c3ccncc3)n2)ccn1 [TOPIROXOSTAT] |  | IC50 [1]: 0.0048 µM |
| CC(C)COc1ccc(-c2nc(-c3cccnc3)n[nH]2)cc1[N+](=O)[O-] | 5.23 |  |
| COCCOc1ccc(-c2nc(-c3ccnc(C)c3)n[nH]2)cc1C#N | 7.19 |  |
| Cc1cc(-c2n[nH]c(-c3ccc(OCCO)c(C#N)c3)n2)ccn1 | 7.4 |  |
| Cc1cc(-c2nc(-c3ccc(OCC(C)C)c([N+](=O)[O-])c3)n[nH]2)ccn1 | 8 |  |
| COCCOCCOc1ccc(-c2nc(-c3ccnc(C)c3)n[nH]2)cc1C#N | 7.51 |  |
| N#Cc1cc(-n2cc(-c3ccncc3)nn2)ccc1OC1CCCC1 | 5.17 |  |
| CC(C)COc1ccc(-c2nnc(-c3ccnc(Cl)c3)[nH]2)cc1[N+](=O)[O-] | 8 |  |
